The text below walks through data of ChEMBL document CHEMBL4308830, “Design, Synthesis, and Characterization of 4-Undecylpiperidine-2-carboxamides as Positive Allosteric Modulators of the Serotonin (5-HT) 5-HT2C Receptor” (J Med Chem, 2018).

Data set [1] deals with 5-HT2A receptor (Homo sapiens, UniProt P28223). Briefly: Displacement of [3H]-Ketanserin from recombinant human 5-HT2AR expressed in HEKT cell membranes at 10 uM after 90 mins by scintillation counting method relative to control. Conditions: probe [3H]-Ketanserin.
Data set [2] is described as follows: Oral bioavailability in Sprague-Dawley rat at 10 mg/kg administered as single dose. In kind it is ADME, organism-based. Conditions: in vivo.
Data set [3] relates to Rattus norvegicus. Kind of data set: Drug discrimination in WAY163909-trained Sprague-Dawley rat assessed as increase in WAY163909-appropriate lever responding at 0.5 mg/kg, ip treated 15 mins prior to test relative to control. The format is functional. In short, it runs like this: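 Water-restricted male Sprague–Dawley rats were trained to discriminate WAY163909 (0.75 mg/kg ip, 15 min pretreatment) from saline under FR20, to a criterion of ≥80% correct for 10 sessions. Test doses were given ip 15 min before test: compound alone (0.125–1.0 mg/kg) or compound 0.5 mg/kg plus WAY163909 0.5 mg/kg. Read-out was % drug-lever responding; only rats completing FR20 within 15 min were counted.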

The target of data set [4] is Alpha-2B adrenergic receptor (Homo sapiens) (UniProt P18089). Kind of data set: Displacement of [3H]-rauwolscine from recombinant human alpha-2B adrenergic receptor expressed in HEKT cell membranes at 10 uM after 90 mins by scintillation counting method relative to control. In a few lines:
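Single-concentration screen at 10 μM test compound, each target labelled with the radioligand given in the line. The read-out is mean % inhibition of specific radioligand binding (n = 4). Targets above 50% inhibition went on to full competition isotherms, and Ki came from best-fit IC50 by the Cheng–Prusoff equation.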
(In general: In a radioligand displacement assay an active substance lowers the binding of a labelled ligand.)

The nature of data set [5]: AUC (0 to infinity) in Sprague-Dawley rat at 5 mg/kg, iv administered as single dose. In kind it is ADME, organism-based. Set-up: dose 5 mg/kg, time infinity, route intravenous. Conditions: in vivo.
A short description of data set [6]: Terminal half life in Sprague-Dawley rat at 10 mg/kg, po administered as single dose. Conditions: in vivo. In kind it is ADME, organism-based.

Sequence of Alpha-2B adrenergic receptor (Homo sapiens) (P18089 whole entry): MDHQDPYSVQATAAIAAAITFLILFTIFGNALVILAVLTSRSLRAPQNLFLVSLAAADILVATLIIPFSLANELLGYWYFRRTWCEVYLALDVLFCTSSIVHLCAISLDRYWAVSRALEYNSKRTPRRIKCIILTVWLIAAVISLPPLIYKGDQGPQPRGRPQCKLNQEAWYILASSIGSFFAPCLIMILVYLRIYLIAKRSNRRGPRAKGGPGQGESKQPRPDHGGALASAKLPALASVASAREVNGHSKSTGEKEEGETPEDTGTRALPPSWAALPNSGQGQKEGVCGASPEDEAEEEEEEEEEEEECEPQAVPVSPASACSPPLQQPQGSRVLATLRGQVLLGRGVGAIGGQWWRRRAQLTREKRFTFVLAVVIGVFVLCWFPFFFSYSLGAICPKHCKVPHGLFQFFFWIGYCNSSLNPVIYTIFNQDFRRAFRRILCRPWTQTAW
Sequence of 5-HT2A receptor (P28223 whole entry): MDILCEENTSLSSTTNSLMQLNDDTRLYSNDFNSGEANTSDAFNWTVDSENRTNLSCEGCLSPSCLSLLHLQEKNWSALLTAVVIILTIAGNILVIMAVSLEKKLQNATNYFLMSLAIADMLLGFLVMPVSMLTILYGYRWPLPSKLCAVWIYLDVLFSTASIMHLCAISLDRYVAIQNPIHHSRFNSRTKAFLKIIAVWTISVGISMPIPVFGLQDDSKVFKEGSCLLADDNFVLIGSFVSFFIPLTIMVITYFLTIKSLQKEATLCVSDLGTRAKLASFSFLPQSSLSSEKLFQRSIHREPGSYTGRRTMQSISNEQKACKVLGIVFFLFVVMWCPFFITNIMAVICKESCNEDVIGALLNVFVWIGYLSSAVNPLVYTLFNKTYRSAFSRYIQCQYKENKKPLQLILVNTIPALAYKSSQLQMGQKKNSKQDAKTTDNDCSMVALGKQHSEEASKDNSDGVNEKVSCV

In the case of `CCCCCCCCCCC[C@@H]1CCN[C@H](C(=O)NCC(O)CO)C1` (relative stereo), the inhibition at 1.5 h, 10 µM in data set [1] is 37.1%. For the same compound, in data set [2], the F amounted to 39.1%. Also, in data set [3], the Activity came to 30%. Further, in data set [4], the inhibition was 80.7%. Further, the exposure (AUC) in data set [5] was found to be 939 ng·h/mL. Moreover, the “beta t1/2” value in data set [6] turned out to be 5.82 h.

By inhibition is commonly meant the change of the read-out against control, counted positive when it falls. One may read the AUC as concentration integrated over time. Low values mean low exposure, high ones high exposure.
